# Source: PubChem
# Compounds with a hit are over-represented: about 2.2% of the library has one in this group of screens.
# IMP-1 inh: inhibitors of Pseudomonas aeruginosa IMP-1 metallo-beta-lactamase; hit rate 0.45% among 290,000; purified IMP-1, nitrocefin hydrolysis, epi-absorbance fluorescence; inhibition, % at 5.6 µM;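 active = inhibition above the mean plus 3 SD of all compounds in the same screening run, cut at about 4.5% in these data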;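 also: 0% = IMP-1 with DMSO and 100% = DMSO wells lacking enzyme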
#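 System: purified IMP-1; amount: IMP-1 0.2 nM before substrate addition; compound: single dose, 5.6 µM; times: 25 °C, 15 min preincubation, 25 min reaction; signal: Epi-absorbance via hydrolysed-nitrocefin quenching of white-plate fluorescence, 480/530 nm, EDTA stop; benchmarks: DMSO with and without IMP-1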
# Bcl-xL primary: blocks human Bcl-xL binding to Bim BH3 peptide; hit rate 0.7% among 320,000; inhibition, % at 10.9 µM; Q07817; AID 2129; GST-Bcl-xL / FITC-Bim BH3 peptide fluorescence polarization;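 active = inhibition above the mean of all tested compounds plus 3 SD, cutoff set per campaign, cut at about 30% in these data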;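 also: 0% = DMSO wells and 100% = unlabeled Bim-BH3 peptide competitor; inhibitors lower millipolarization by displacing the labeled peptide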
# VIM-2 inh: blocks Pseudomonas aeruginosa VIM-2 metallo-beta-lactamase; purified VIM-2, nitrocefin hydrolysis, epi-absorbance fluorescence; inhibition, % at 5.6 µM; hit rate 0.89% among 290,000;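 active = inhibition above the mean of all tested compounds plus 3 SD, cutoff set per screening run, cut at about 7.5% in these data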;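 also: red hydrolysis product quenches plate fluorescence so inhibitors raise well fluorescence; 0% = enzyme with DMSO and 100% = DMSO without enzyme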
# GLD-1 TGE inh: GLD-1-TGE RNA interaction inhibition (C. elegans); Q17339; purified GLD-1 + fluorescein TGE RNA, fluorescence polarization; inhibition, % at 5.96 µM; hit rate 0.44% among 320,000; AID 2280;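 active = percent inhibition above a per-plate cutoff, the plate mean of test compounds plus 3 SD, cut at about 30% in these data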;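 also: 0% = DMSO wells with GLD-1 and probe and 100% = wells lacking GLD-1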
# MEX-5 binding: C. elegans MEX-5 TCR-2 RNA binding activity; Q9XUB2; MEX-5/FITC-TCR2 RNA binding, fluorescence polarization; active compounds read low; activity score (negative = inhibition of binding), % at 10 µM; hit rate 0.38% among 300,000; AID 1832;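 active = inhibition past about -25% in most replicates, and total fluorescence under double the plate's negative control median, limit read from the data; inconclusive = replicates evenly split on the limit, or fluorescence at least double controls; inactive = too little inhibition in most replicates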;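 also: 0% = DMSO and -100% = 5 µM competing unlabeled TCR2 RNA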
# Target sequence (Q9XUB2 whole entry, looked up): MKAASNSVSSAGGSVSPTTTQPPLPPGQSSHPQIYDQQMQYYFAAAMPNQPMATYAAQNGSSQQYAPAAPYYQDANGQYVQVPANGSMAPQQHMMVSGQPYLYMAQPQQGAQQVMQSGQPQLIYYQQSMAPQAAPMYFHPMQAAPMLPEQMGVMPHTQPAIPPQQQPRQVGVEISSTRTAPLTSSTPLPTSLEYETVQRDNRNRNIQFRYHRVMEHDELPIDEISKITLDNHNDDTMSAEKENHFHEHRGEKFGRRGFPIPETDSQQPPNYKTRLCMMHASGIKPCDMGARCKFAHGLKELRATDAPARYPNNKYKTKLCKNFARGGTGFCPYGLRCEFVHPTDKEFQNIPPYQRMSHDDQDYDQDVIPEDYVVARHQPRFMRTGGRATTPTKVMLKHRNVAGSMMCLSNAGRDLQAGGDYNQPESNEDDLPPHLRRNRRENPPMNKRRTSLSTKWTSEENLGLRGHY
# EBV gp42 block: blocks Epstein-Barr virus glycoprotein 42 binding. hit rate 0.42% among 220,000. Fluorescence polarization binding assay, mP read-out. Q1HVG2. inhibition, % (tested at 21.74 µM). AID 1085; in the data active = inhibition above about 50%
# Target sequence (Q1HVG2 whole entry, looked up): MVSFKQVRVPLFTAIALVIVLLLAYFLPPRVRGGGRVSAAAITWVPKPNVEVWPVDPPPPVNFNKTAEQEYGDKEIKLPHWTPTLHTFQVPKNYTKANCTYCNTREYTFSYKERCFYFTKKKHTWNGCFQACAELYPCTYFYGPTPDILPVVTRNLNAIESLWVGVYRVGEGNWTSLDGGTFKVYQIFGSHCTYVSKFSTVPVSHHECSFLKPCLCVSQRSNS
# VIM-2 inh confirm: VIM-2 inhibition, confirmation assay | shares compounds with IMP-1 inh | purified VIM-2 enzyme, nitrocefin absorbance | inhibition, % at 5.6 µM | hit rate 73% among 200 | AID 1860; in the data active = inhibition above about 8%;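 also: 0% = enzyme with vehicle and 100% = no enzyme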
# TEM-1 inh 2: blocks E. coli TEM-1 beta-lactamase, VIM-2 IMP-1 counter-screen. shares compounds with IMP-1 inh. nitrocefin absorbance inhibition. inhibition, % at 5.6 µM. hit rate 50% among 200; in the data active = inhibition above about 0.66%
# IMP-1 confirm: confirmation of P. aeruginosa IMP-1 metallo-beta-lactamase inhibitors | shares compounds with IMP-1 inh | purified IMP-1 enzyme, absorbance substrate hydrolysis | inhibition, % at 5.6 µM | hit rate 60% among 200 | AID 2189; in the data active = inhibition above about 4.9%;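 also: 0% = enzyme with vehicle and 100% = vehicle without enzyme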
# Active calls of the source: *; ? = inconclusive; / = not tested or not shown; + = active, no number.
SMILES,IMP-1 inh,Bcl-xL primary,VIM-2 inh,GLD-1 TGE inh,MEX-5 binding,EBV gp42 block,VIM-2 inh confirm,TEM-1 inh 2,IMP-1 confirm
CC(C)n1cc(/C=C/c2cc[n+](C)cc2)c2ccccc21,12*,/,18*,/,?,/,14*,6.7*,8.4*
Cc1ccc(Cn2c(C(C)Nc3nc(-c4ccc(C)cc4)cs3)nc3cc(Cl)c(Cl)cc32)cc1 (stereo not drawn),29*,0,12*,-2,9,/,11*,-6,25*
CSCC[C@H](N)C(=O)NC[C@H]1CC[C@H](C(=O)N[C@@H](Cc2ccccc2)C(=O)O)CC1,-2,5,0,0,2,/,/,/,/
Nc1ccc(-c2c3ccc(=O)cc-3oc3cc(O)ccc23)cc1C(=O)O,51*,106*,70*,64*,?,/,59*,62*,42*
Cc1cc(C)cc(NC(=O)COC(=O)c2cccc(S(=O)(=O)N3CCCCC3)c2)c1,/,-11,/,-1,/,/,/,/,/
O=P(O)(O)COc1ccccc1P(=O)(c1ccccc1)c1ccccc1,5.3*,2,12*,-1,0,-24,16*,-4,-5
CCN(CC)c1ccc2c(-c3ccc(S(=O)(=O)O)cc3S(=O)(=O)[O-])c3ccc(=[N+](CC)CC)cc-3oc2c1,104*,+,104*,155*,?,/,85*,150*,80*
O=C(O)C(Oc1ccc2cc(-c3ccc(Cl)cc3)c(=O)oc2c1)c1ccccc1 (stereo not drawn),-1,/,1,/,2,/,/,/,/
CC(=O)Nc1ccc(NC(=O)CN2CCN(c3ccccn3)CC2)cc1,1,-2,-1,1,0,/,/,/,/
CCn1cc(/C=C/c2cc[n+](C)cc2)c2ccccc21,13*,41*,16*,66*,?,/,14*,8.0*,8.3*
CCOc1ccc(/C=C2\CCCc3c2nc2ccccc2c3C(=O)O)cc1OC,29*,176*,38*,150*,?,/,37*,56*,28*
Cc1c(N2C(=O)/C(=C\c3ccccc3O)SC2=S)c(=O)n(-c2ccccc2)n1C,-7,13,1,2,1,-13,/,/,/
Cc1[nH]c2ccccc2c1/C=C/c1cc[n+](C)cc1,9.0*,/,10*,/,?,-277,17*,0,3
O=[n+]1c2c(n([O-])c3ccccc31)CCCC2,35*,8,13*,4,5,-2,0,-1,-3
COc1ccc(/C=N/n2c(-c3ccccc3)n[nH]c2=S)cc1,-4,-29,-2,1,2,/,/,/,/
CC1=NN(c2ccccc2)C(=O)/C1=C/C=C/c1ccccc1,0,3,-3,4,3,-8,/,/,/
CCn1c(SCC(=O)N2CCC(C)CC2)nc2c1c(=O)n(C)c(=O)n2C,-1,0,1,-3,2,/,/,/,/
CCCn1c(Cc2ccccc2)nnc1SC(C)C(=O)NC1CC1 (stereo not drawn),/,-3,/,4,/,/,/,/,/
O=C(O)Cn1cc(C(=S)N2CCCCC2)c2ccccc21,5.0*,18,9.2*,8,1,-6,-3,-6,-4
COc1ccccc1-n1c(SCC(=O)OC(C)C)nc2cccnc21,38*,3,16*,9,-5,-3,0,-2,-1
O=c1ccc2c(-c3ccccc3)c3ccc(O)cc3oc-2c1,84*,106*,81*,75*,?,/,101*,152*,96*
Cc1ccccc1NS(=O)(=O)c1ccc(NS(=O)(=O)c2cccs2)cc1,0,5,-1,6,-3,/,/,/,/
N#CC1=C(N)Oc2c(O)cc3ccccc3c2C1c1ccsc1 (stereo not drawn),4.6*,10,8.1*,8,-7,14,0,-5,-3
CC(=O)Oc1ccc2c(c1)Oc1cc(OC(C)=O)ccc1C21OC(=O)c2ccccc21,140*,181*,143*,142*,/,95*,14*,3.3*,4.7*
C=CCNC(=O)C1CCN(S(=O)(=O)c2ccc3ccccc3c2)CC1,-3,-1,-2,-4,-2,/,/,/,/
SMILES,IMP-1 inh,Bcl-xL primary,VIM-2 inh,GLD-1 TGE inh,MEX-5 binding,EBV gp42 block,VIM-2 inh confirm,TEM-1 inh 2,IMP-1 confirm
COc1cccc(C(C(=O)NCC2CCCO2)N(C(=O)Cn2nnc3ccccc32)c2ccc(NC(C)=O)cc2)c1OC (stereo not drawn),-1,-3,0,-8,3,/,/,/,/
Cc1nn(-c2ccccc2)c(C)c1NC(=O)COC(=O)c1cc(Br)ccc1O,/,-5,/,6,2,/,/,/,/
CCCCNc1c2c3c(cccc3n(C)c1=O)C(=O)c1ccccc1-2,28*,198*,23*,+,?,183*,34*,53*,28*
CCOc1ccc(Nc2nc(NCCN3CCOCC3)nc(OC)n2)cc1,38*,5,42*,7,0,-8,0,-4,-1
COc1ccc2c(CC(=O)OCC(=O)c3ccccc3OC)coc2c1,-2,-2,-3,7,4,-4,/,/,/
C/C(=N\O)c1ccc2c3c([nH]c2c1)CCCC3,8.6*,21,23*,21,-5,/,37*,-3,4.8*
CCNc1ccc(Br)cc(C(=O)/C=C/c2c(Cl)cccc2Cl)c1=O,6.0*,-22,8.3*,-15,-1,-36,4,-1,-1
CC(OC(=O)c1cccc(-n2cnnn2)c1)C(=O)NCc1ccccc1 (stereo not drawn),/,-4,/,8,-1,/,/,/,/
CCN1/C(=C/C=C/c2oc3ccc4ccccc4c3[n+]2CC)Oc2ccc3ccccc3c21,33*,80*,13*,-69,5,162*,9.9*,18*,14*
O=C1CC(c2ccc(O)cc2)Oc2cc(O)cc(O)c21 (stereo not drawn),1,8,-3,6,3,-7,/,/,/
CC(OC(=O)c1cc(=O)[nH]c2ccccc12)C(=O)NC1CCCC1 (stereo not drawn),/,0,/,-1,/,/,/,/,/
Cc1nc(-c2ccccc2)sc1C(=O)NN,-3,-1,-1,3,1,-7,/,/,/
Cc1nn2c(NCc3ccccn3)cc(C(C)C)nc2c1-c1ccccc1,-2,0,-2,3,1,-7,/,/,/
Cc1ccc(CNC(=O)Cc2ccc(-n3cccc3)cc2)cc1,-3,2,0,1,0,-5,/,/,/
